# This is a sample that favours compounds with a hit; in the whole collection about 2.5% have one here.
# ABHD4 inh = inhibitors of mouse ABHD4; Q8VD66; purified mABHD4, FP-Rh probe fluorescence polarization; inhibition, % at 8.92 µM; actives 0.54% (n = 370,000); AID 720543;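 active = inhibition exceeding the mean over every tested compound plus 3 SD, cut at about 30% in these data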
# Target sequence (Q8VD66 whole entry, looked up): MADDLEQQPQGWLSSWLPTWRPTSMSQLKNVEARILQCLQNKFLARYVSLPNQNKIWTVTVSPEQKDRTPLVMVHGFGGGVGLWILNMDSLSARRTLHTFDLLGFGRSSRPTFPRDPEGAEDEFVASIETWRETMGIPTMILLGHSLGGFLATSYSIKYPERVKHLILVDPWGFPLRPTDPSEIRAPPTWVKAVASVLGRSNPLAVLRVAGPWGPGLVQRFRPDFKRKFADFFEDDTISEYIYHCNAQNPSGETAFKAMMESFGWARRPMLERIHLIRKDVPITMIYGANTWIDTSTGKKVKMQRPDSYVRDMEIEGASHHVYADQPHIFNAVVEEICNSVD
#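 system = mouse ABHD4 enzyme, wild type | medium = HEPES pH 7.0, NaCl, Pluronic buffer | also added = FP-Rh probe | incubation = Enzyme–compound pre-incubation 45 min, then probe 60 min, both 25 °C | technique = fluorescence polarization, excitation 525 nm, emission 598 nm, BODIPY TMR filters | controls = S159A mutant high control, sample median low control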
# SIAE primary = human SIAE inhibition, primary screen. SIAE FP-Rh probe binding, fluorescence polarization. inhibition, % at 9.66 µM. actives 0.69% (n = 370,000). AID 1053197;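 active = inhibition above a cutoff: mean of compounds within the control limits plus 3 SD of those, cut at about 17% in these data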
# HTRA1 inh = HTRA1 (human) protease inhibition; Q92743; recombinant HTRA1, FP-rhodamine activity-based probe, fluorescence polarization; inhibition, % at 5.96 µM; actives 0.5% (n = 340,000); AID 504803; in the data active = inhibition above about 36%
# TCR CD3 inh = human TCR-CD3 binding inhibition | inhibition, % at 9.4 µM | TAMRA-labeled TCR probe fluorescence, biochemical | actives 0.37% (n = 360,000); in the data active = inhibition above about 19%;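 also: recombinant mutant TCR 2C K166C tagged with TAMRA read by polarization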
# PRMT1 FP inh = PRMT1 (human) inhibition, primary screen | Q99873 | recombinant PRMT1, activity-based probe fluorescence polarization | inhibition, % at 2.79 µM | actives 1.3% (n = 370,000);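 active = inhibition above about 21% made by adding two undisclosed values, limit read from the data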
# SIAE inh conf = human SIAE inhibition, confirmation. AID 1117263. SIAE FP-Rh activity-based probe, fluorescence polarization. inhibition, % at 9.66 µM. shares compounds with SIAE primary. actives 13% (n = 2,300);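 active = mean inhibition of the replicates above the hit cutoff set in the primary screen, cut at about 17% in these data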;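 also: inhibitors lower polarization as more probe stays unbound to SIAE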
# Hits are given with their value; – = inactive; · = no result given; + = active, no number; ! = not active in a repeat.
SMILES,ABHD4 inh,SIAE primary,HTRA1 inh,TCR CD3 inh,PRMT1 FP inh,SIAE inh conf
CCN(CCn1cccn1)C(=O)c1cc(COc2c(F)cccc2F)on1,–,46,–,–,–,–
Cc1cccc(NCc2nc(SCC(=O)Nc3ccccc3Br)n[nH]2)c1,–,–,–,–,–,·
O=C(Nc1nc2ccccc2[nH]1)C12CC3CC(CC(C3)C1)C2,–,18,–,–,–,–
CC(C)NC(=O)Cn1c(SCC(=O)N2CCCc3ccccc32)nc2ccccc21,–,18.0,–,–,–,–
COc1ccc(NC(=O)c2cccc(N3C(=O)c4ccc(C(=O)Nc5ccc(OC)c(O)c5)cc4C3=O)c2)cc1O,–,23.1,–,–,–,–
CCc1ccc[n+](-c2[nH]c(=O)sc2/C=N/N=C(\N)[O-])c1,–,–,–,–,–,·
CN(C(=O)c1cccc(N2C(=O)C3C4C=CC(C4)C3C2=O)c1)C1CCCCC1 (centres undefined),–,19,–,–,–,–
Nn1c(SCC(=O)Nc2ccc(F)cc2)nnc1C1CCCCC1,–,–,–,–,–,·
Cc1ccc(C(=O)CC(=O)c2ccccc2C)c(O)c1,–,–,–,–,–,·
COc1ccc(CNC(=O)CCNC(=O)N2CC(=O)Nc3ccccc32)cc1,–,+,–,–,–,–
CCN1C(=O)/C(=C2/C(=O)N3c4c(cc(OC(C)=O)cc42)C(C)=CC3(C)C)SC1=S,–,17.1,–,–,–,–
C[C@@H]1[C@@H](O)C[C@@]2(C[C@H](O)c3cc(F)ccc3O2)O[C@H]1c1ccccc1Cl,–,–,·,·,–,·
O=C(N/N=C/c1c[nH]c2ccccc12)c1cc(Cl)ccc1O,–,18,–,–,–,–
CC(C)NC(=O)OC[C@H]1O[C@H](C#Cc2ccc(C(C)(C)C)cc2)C=C[C@H]1O,–,–,·,–,–,·
C[C@H](O)[C@@H]1CN2CCc3c([nH]c4ccccc34)[C@@H]2C[C@@H]1N(C)C(=O)Nc1cccc2ccccc12,–,22,·,–,–,–
S=C(NCC1CCCO1)Nc1ccccc1 (centres undefined),–,21.1,–,–,–,–
CN(C)Cc1c(O)ccc2occ(C(=O)c3ccccc3)c12,–,–,–,–,–,·
O=C(NC(Cc1ccccc1)C(=O)O)/C(=C/c1ccc(Cl)cc1)NC(=O)c1ccccc1 (centres undefined),–,17.2,–,–,–,–
CSCCCNC(=O)CN1C(=O)C2CCCCN2C(=O)c2ccccc21 (centres undefined),–,–,·,·,–,·
CCN1CCCC1CNC(=O)C(=O)NC(C)c1ccccc1 (centres undefined),–,19.3,–,–,–,–
COc1cc(NC(=O)CCCOc2ccc(Cl)cc2Cl)c(C(=O)O)cc1OC,–,–,–,–,–,·
O=C(O)CSc1nnc(Nc2ccccc2)n1-c1ccccc1,–,18.2,–,–,–,–
Cc1nc2c3ccccc3nc(NNC(=O)CCC(=O)N3CCC(C)CC3)n2n1,–,23,–,–,–,–
CN(C(=O)CSc1nc2sc3c(c2c(=O)n1C)CCC3)C1CCS(=O)(=O)C1 (centres undefined),–,18.5,–,–,–,–
C/C(=N\NC(=O)c1cc2ccccc2cc1O)c1cccs1,–,28.2,–,–,–,–
SMILES,ABHD4 inh,SIAE primary,HTRA1 inh,TCR CD3 inh,PRMT1 FP inh,SIAE inh conf
C/C(=N/Nc1ccccc1[N+](=O)[O-])c1ccc([N+](=O)[O-])cc1,–,–,–,–,–,·
O=C1c2ccccc2C(c2nnnn2-c2ccc3c(c2)OCCO3)N1Cc1cccnc1 (centres undefined),–,25,·,–,–,–
Cc1cccc(C(=O)NCC(=O)NC(C)CCc2ccccc2)c1 (centres undefined),–,20,–,–,–,–
CCn1cc(/C=C/C(=O)Nc2ccc(C)cc2Br)cn1,–,–,–,–,–,·
O=C(NCC1CCCO1)c1nnc(Cc2ccc(F)cc2)o1 (centres undefined),–,18.0,–,–,–,–
C[C@@H]1COc2cccc(NCCCN3CCOCC3)c2S(=O)(=O)N1,–,–,·,–,–,·
Cc1ccc(NC(=O)C2CCCN2S(=O)(=O)c2cccnc2)cc1C (centres undefined),–,–,·,·,–,·
CCOc1cc(C(N)=O)cc(Cl)c1OCC,–,17.2,–,–,–,–
O=C(COC(=O)c1ccc[nH]c1=O)NC1CCCCCCC1,–,18.1,–,–,–,–
O=Nc1c(-c2cccc([N+](=O)[O-])c2)nc2ncccn12,–,18.0,·,–,–,–
COc1ccc(C(=O)Nc2cc(OC)c(NC(=O)Nc3ccccc3)cc2OC)cc1,–,22.8,–,–,–,–
COc1ccc(CC(C(=O)Nc2ccc(OC)cc2)c2nn[nH]n2)cc1 (centres undefined),–,26,–,–,–,–
CCCCCCCCN1C(=O)[C@@H](CC(=O)NCc2ccccc2)C[C@@]2(C(=O)OC)C1=C[C@H](C(C)C)O[C@@H]2C1CC1,–,–,·,·,–,·
CC1CCC/C(=N/NC(=O)c2ccccc2-n2cccc2)C1 (centres undefined),–,42,–,–,–,–
CC(=O)NC(C)c1cc(F)c2cccnc2c1O (centres undefined),–,–,–,–,–,·
CC(C)(C)NC(=O)C(c1ccc(-c2ccccc2)cc1)n1c(=O)c(-c2ccco2)nc2ccccc21 (centres undefined),–,–,·,–,–,·
S=C1NC(c2ccccc2)=NCN1c1ccc(Cl)cc1,–,–,–,–,–,·
CC/C(Cc1ccccc1)=N/NC(=O)c1cccc(Br)c1,–,18,–,–,–,–
COC(=O)N1CCCC1c1cccc2[nH]cc(C)c12 (centres undefined),–,–,·,·,–,·
C[n+]1ccc2[nH]c3ccccc3c2c1,–,26.2,·,–,–,–
FC(F)(F)Oc1ccc(Cn2ccc3ccc(-c4ccc5ccn(Cc6ccccc6)c5c4)cc32)cc1,–,–,·,·,–,·
O=C(O)c1cccc(NC2=C(N3CCOCC3)C(=O)c3ccccc3C2=O)c1,–,–,–,–,–,·
Nn1c(SCC(=O)N2c3ccccc3Sc3ccc(Cl)cc32)nnc1-c1cc(-c2ccc(F)cc2)n[nH]1,–,–,·,·,–,·
Cc1csc(Nc2cccc3ccccc23)n1,–,–,–,–,–,·
Cc1cc(C(=O)Nc2ccc(F)cc2)n(-c2ccccc2)n1,–,–,·,·,–,·
CCn1c(SCC(=O)NCCc2ccccc2)nc2sc3c(c2c1=O)CCN(C)C3,–,–,–,–,–,·
Cc1ccc(S(=O)(=O)NCCCN(C)C)cc1,–,19,–,–,–,–
O=C(NCc1ccccn1)c1ccc2c(c1)N(Cc1ccccc1)CCS2,–,–,–,–,–,·
C=CCOC(=O)C1=C(C)NC(SCC(=O)NC(=O)OCC)=C(C#N)C1c1cccnc1 (centres undefined),–,18!,–,–,–,–

# Bioassay records (PubChem BioAssay)
